ChEMBL document CHEMBL3616394 (Eur J Med Chem, 2015)
Calls of active or inactive are those of the source. The rule behind the calls is not given here.

How the values were obtained:
[1] = biological target: T1, Neuronal acetylcholine receptor; alpha4/beta2 (Rattus norvegicus, UniProt P09483+P12390); test: Displacement of [3H]epibatidine from rat alpha4beta2 nAChR expressed in HEK293 cells after 4 hrs by scintillation counting assay; type: cell-based
[2] = biological target: Neuronal acetylcholine receptor; alpha4/beta4 (Rattus norvegicus, UniProt P09483+P12392); test: Displacement of [3H]epibatidine from rat alpha4beta4 nACHR expressed in HEK293 cells after 4 hrs by scintillation counting assay; type: cell-based; conditions: for pKi: hek293
Sequence of Neuronal acetylcholine receptor; alpha4/beta4 (P09483 whole entry): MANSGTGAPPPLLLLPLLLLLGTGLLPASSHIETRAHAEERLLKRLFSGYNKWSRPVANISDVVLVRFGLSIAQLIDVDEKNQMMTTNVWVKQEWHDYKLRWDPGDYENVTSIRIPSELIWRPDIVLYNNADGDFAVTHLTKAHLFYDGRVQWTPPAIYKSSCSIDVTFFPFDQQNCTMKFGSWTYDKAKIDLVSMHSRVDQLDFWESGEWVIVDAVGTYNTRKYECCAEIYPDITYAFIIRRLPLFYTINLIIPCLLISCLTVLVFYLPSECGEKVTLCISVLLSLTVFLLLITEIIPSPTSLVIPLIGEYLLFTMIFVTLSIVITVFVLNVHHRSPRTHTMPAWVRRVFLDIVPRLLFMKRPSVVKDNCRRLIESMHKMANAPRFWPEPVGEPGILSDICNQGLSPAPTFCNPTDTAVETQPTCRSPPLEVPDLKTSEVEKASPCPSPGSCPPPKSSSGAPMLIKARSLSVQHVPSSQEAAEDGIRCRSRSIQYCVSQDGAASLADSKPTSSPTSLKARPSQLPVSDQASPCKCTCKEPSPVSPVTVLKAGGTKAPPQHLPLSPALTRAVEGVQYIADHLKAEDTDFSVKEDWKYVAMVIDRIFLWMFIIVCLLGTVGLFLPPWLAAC
Sequence of Neuronal acetylcholine receptor; alpha4/beta4 (P12392 whole entry): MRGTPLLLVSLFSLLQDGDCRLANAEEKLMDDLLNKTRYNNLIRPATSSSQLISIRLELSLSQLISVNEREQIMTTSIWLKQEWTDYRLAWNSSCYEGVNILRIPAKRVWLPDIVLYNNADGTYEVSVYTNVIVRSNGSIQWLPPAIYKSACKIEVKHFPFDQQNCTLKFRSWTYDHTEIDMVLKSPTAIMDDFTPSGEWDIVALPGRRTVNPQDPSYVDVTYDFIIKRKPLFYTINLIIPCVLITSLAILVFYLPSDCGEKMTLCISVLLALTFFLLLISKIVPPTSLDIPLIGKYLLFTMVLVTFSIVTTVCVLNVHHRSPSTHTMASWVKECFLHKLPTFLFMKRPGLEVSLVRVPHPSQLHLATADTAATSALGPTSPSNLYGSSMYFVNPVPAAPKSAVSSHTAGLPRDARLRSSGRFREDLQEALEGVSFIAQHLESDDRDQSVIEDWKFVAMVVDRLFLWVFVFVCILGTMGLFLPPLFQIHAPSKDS

[3] = biological target: Neuronal acetylcholine receptor; alpha3/beta4 (Rattus norvegicus, UniProt P04757+P12392); test: Displacement of [3H]epibatidine from rat alpha3beta4 nACHR expressed in HEK293 cells after 4 hrs by scintillation counting assay; type: cell-based; conditions: for pKi: hek293
Sequence of Neuronal acetylcholine receptor; alpha3/beta4 (P04757 whole entry): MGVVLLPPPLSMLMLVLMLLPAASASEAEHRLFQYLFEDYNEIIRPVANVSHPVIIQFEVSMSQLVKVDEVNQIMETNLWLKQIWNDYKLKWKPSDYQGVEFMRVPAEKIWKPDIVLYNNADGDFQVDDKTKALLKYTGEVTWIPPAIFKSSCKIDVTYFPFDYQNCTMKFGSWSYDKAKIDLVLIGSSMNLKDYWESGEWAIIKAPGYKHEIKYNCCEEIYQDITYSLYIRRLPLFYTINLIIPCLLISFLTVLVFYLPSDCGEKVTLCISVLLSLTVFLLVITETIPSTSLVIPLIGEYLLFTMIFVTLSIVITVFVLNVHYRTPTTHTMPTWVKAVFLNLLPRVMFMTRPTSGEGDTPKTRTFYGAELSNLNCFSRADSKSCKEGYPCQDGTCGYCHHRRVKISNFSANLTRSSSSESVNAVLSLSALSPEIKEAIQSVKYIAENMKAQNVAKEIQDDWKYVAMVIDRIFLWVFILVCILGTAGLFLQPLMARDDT
Sequence of Neuronal acetylcholine receptor; alpha3/beta4 (P12392 whole entry): as the sequence (P12392 whole entry) above

[4] = biological target: T2, Neuronal acetylcholine receptor subunit alpha-4/beta-2 (Mus musculus) (UniProt Q9ERK7+O70174); test: Agonist activity at recombinant mouse alpha4beta2 nAChR expressed in HEK293 cells at >=100 uM after 30 min by FLIPR potential blue assay; type: cell-based
T2 sequence (O70174 31-629 partner limits assumed): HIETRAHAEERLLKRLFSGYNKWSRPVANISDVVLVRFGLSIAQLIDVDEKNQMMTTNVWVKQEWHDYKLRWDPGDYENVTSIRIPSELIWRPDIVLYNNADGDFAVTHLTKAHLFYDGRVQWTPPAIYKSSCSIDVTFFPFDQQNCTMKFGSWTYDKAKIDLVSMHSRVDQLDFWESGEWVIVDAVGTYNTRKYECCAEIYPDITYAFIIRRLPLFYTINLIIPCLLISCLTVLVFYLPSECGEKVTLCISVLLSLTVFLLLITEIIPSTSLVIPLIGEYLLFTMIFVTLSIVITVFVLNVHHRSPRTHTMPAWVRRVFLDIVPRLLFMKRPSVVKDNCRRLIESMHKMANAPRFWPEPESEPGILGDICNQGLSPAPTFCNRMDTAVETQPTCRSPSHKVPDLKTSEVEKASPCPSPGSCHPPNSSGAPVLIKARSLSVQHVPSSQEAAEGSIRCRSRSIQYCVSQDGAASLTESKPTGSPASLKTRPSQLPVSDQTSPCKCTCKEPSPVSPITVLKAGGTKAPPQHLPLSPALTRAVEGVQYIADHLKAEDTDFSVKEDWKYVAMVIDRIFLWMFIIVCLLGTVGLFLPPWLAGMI
T2 sequence (Q9ERK7 26-501 limits assumed): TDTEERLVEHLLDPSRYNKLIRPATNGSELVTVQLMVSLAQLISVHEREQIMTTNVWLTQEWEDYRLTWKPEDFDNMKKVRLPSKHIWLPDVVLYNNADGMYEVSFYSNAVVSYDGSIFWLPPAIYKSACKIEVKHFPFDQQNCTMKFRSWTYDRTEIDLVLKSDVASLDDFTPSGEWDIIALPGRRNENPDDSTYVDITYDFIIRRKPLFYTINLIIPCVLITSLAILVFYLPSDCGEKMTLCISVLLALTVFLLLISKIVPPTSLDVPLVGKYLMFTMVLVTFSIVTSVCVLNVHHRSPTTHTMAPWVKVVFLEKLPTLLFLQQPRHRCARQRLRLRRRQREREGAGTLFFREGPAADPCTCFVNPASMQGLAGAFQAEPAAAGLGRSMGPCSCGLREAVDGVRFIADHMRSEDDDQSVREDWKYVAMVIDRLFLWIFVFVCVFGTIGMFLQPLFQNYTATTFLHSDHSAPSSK
Summary of the method: (§1)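 FLIPR membrane potential (FMP) dye assay on α4β2-HEK293T cells. Cells were washed in Krebs buffer (pH 7.4) and loaded with dye (0.5 mg/ml) for 30 min at 37 °C. Emission at 565 nm with excitation at 525 nm was read 20 s before and 70 s after ligand addition. Response was the ΔFU between maximal levels. Duplicate wells, at least three experiments.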

[5] = biological target: T3, Neuronal acetylcholine receptor; alpha3/beta4 (Rattus norvegicus) (UniProt P04757+P12392); test: Agonist activity at recombinant rat alpha3beta4 nAChR expressed in HEK293 cells at 300 uM after 30 min by FLIPR potential blue assay; type: cell-based
Summary of the method: (§2)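 Stable rat α3β4 HEK293 cells were loaded with FMP dye (0.5 mg/ml) in Krebs-HEPES buffer, pH 7.4, for 30 min at 37 °C. For antagonist runs, the test compound was included in the dye buffer and EC70-EC80 ACh was then added. Fluorescence was read at ex 525/em 565 nm, 20 s before and 70 s after ligand addition, and ΔFU taken. Runs were done in duplicate, at least three times.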

[6] = Binding affinity to Aplysia californica AChBP after 300 seconds by SPR biosensor analysis
[7] = biological target: T1, Neuronal acetylcholine receptor; alpha4/beta2; test: Displacement of [3H]epibatidine from rat alpha4beta2 nAChR expressed in HEK293 cells after 4 hr by scintillation counting assay
[8] = biological target: Neuronal acetylcholine receptor subunit alpha-4/beta-2 (Mus musculus, UniProt O70174+Q9ERK7); test: Antagonist activity at recombinant mouse alpha4beta2 nAChR expressed in HEK293 cells assessed as inhibition of acetylcholine-induced effect after 30 min by FLIPR potential blue assay; type: cell-based
Sequence of Neuronal acetylcholine receptor subunit alpha-4/beta-2 (Q9ERK7 whole entry): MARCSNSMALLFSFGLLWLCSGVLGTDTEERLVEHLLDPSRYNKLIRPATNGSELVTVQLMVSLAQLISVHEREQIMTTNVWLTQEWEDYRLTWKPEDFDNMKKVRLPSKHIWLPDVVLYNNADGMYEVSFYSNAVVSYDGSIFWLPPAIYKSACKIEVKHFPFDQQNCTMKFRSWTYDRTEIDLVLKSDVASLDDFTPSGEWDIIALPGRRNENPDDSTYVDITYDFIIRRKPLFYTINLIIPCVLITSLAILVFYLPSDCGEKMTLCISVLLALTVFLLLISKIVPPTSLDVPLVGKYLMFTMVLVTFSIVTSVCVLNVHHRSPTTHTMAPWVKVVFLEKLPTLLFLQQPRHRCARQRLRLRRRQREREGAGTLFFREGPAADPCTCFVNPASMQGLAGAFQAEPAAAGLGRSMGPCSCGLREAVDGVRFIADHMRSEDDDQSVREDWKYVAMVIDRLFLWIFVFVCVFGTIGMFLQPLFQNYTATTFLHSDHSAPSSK
Sequence of Neuronal acetylcholine receptor subunit alpha-4/beta-2 (O70174 whole entry): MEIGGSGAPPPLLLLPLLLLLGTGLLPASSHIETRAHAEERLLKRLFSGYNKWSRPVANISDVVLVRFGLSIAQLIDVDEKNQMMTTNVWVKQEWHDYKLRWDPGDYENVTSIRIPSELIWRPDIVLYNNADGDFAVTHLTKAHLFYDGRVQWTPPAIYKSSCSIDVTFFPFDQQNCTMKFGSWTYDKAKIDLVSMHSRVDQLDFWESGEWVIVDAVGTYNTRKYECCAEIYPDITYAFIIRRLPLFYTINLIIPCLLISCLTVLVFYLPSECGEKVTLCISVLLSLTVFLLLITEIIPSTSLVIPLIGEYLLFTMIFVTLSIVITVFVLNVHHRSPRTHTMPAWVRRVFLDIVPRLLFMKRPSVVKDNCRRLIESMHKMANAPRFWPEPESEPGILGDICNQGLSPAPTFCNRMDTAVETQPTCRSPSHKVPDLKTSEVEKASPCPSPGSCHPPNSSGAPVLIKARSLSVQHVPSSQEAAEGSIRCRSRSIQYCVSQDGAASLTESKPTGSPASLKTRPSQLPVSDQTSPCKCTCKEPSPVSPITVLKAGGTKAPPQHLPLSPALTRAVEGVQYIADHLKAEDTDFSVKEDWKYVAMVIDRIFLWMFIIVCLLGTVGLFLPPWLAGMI
Summary of the method: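 FMP dye assay on α4β2-HEK293T cells. Antagonist was dissolved in the dye-loading Krebs buffer (pH 7.4) and preincubated 30 min at 37 °C. EC70–EC80 ACh was then added as final agonist. 565 nm emission was read before and after addition, and inhibition curves were built from ΔFU at eight concentrations. IC50 fitted; duplicate, at least three experiments.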

[9] = biological target: T3, Neuronal acetylcholine receptor; alpha3/beta4 (Rattus norvegicus); test: Antagonist activity at recombinant rat alpha3beta4 nAChR expressed in HEK293 cells assessed as inhibition of acetylcholine-induced effect at >=100 uM after 30 min by FLIPR potential blue assay; type: cell-based; summary of the method: as §2
[10] = biological target: T2, Neuronal acetylcholine receptor subunit alpha-4/beta-2 (Mus musculus); test: Agonist activity at recombinant mouse alpha4beta2 nAChR expressed in HEK293 cells at >=30 uM after 30 min by FLIPR potential blue assay; type: cell-based; summary of the method: as §1
[11] = biological target: T1, Neuronal acetylcholine receptor; alpha4/beta2; test: Agonist activity at rat (alpha4)2(beta2)3 nAChR expressed in Xenopus oocyte by two electrode voltage-clamp electrophysiology assay
Summary of the method: (§3)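 Xenopus laevis oocytes were injected with about 25 ng total cRNA for rat α4 and β2. The α4:β2 ratio was 1:4 for (α4)2(β2)3 and 10:1 for (α4)3(β2)2. Oocytes were kept at 15-18 °C and recorded 2-5 days later, clamped at -60 mV. Peak currents were taken across 10 nM-10 mM agonist, with 10 min washes between applications. Currents were normalised on the same oocyte to ACh, 300 µM at (α4)2(β2)3 and 1 mM at (α4)3(β2)2.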

[12] = biological target: T1, Neuronal acetylcholine receptor; alpha4/beta2; test: Agonist activity at rat (alpha4)3(beta2)2 nAChR expressed in Xenopus oocyte by two electrode voltage-clamp electrophysiology assay; summary of the method: as §3
[13] = biological target: Neuronal acetylcholine receptor; alpha4/beta2 (Rattus norvegicus) (UniProt P09483+P12390); test: Agonist activity at rat (alpha4)3(beta2)2 nAChR expressed in Xenopus oocyte by two electrode voltage-clamp electrophysiology assay relative to acetylcholine; summary of the method: as §3
[14] = biological target: T2, Neuronal acetylcholine receptor subunit alpha-4/beta-2 (Mus musculus); test: Agonist activity at recombinant mouse alpha4beta2 nAChR expressed in HEK293 cells at 300 uM after 30 min by FLIPR potential blue assay; type: cell-based; summary of the method: as §1

T1 sequence (P09483 whole entry): as the sequence (P09483 whole entry) above
T1 sequence (P12390 whole entry): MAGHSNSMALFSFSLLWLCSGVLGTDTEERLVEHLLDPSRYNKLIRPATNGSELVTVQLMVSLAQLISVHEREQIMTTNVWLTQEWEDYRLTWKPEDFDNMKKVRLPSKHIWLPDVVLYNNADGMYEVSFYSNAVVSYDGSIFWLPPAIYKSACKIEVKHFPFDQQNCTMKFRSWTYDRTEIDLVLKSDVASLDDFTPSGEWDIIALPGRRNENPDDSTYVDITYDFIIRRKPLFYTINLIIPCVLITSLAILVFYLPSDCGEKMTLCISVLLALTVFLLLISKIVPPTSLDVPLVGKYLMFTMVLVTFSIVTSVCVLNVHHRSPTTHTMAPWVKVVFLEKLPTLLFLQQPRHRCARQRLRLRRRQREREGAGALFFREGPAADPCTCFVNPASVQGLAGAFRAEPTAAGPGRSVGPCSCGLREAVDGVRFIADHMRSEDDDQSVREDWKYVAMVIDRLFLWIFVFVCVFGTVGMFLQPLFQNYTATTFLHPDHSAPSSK

| SMILES | Ki [1] | Ki [2] | Ki ([3]; read-out: Ki) | other results |
| --- | --- | --- | --- | --- |
| CNC(=O)OCCC(C)N(C)CCc1ccccc1 (stereo not drawn) | 30 µM | 300 µM | 300 µM |  |
| CNC(=O)OCCC(CCCCc1ccccc1)N(C)C (stereo not drawn) | 3.6 µM | 30 µM | 100 µM | Activity [4]: Active; Activity [5]: Active |
| CNC(=O)OCCC(CCCCCc1ccccc1)N(C)C (stereo not drawn) | 2.7 µM | 4.5 µM | 50 µM |  |
| CN(C)C(=O)OCCC(CCCCc1ccccc1)N(C)C (stereo not drawn) | 1.1 µM | 4.4 µM | 11 µM | Activity [4]: Active; Activity [5]: Active |
| CN(C)C(=O)OCCC(COc1ccc(F)cc1)N(C)C (stereo not drawn) | 500 µM | 100 µM | 300 µM |  |
| CNC(=O)OCCC(CCCc1ccccc1)N(C)C (stereo not drawn) | 11 µM | 30 µM | 100 µM | Activity [4]: Active; Activity [5]: Active |
| CN(C)C(=O)OCCC(CCCc1ccccc1)N(C)C (stereo not drawn) | 1.9 µM | 4.9 µM | 13 µM | Activity [4]: Active; Activity [5]: Active |
| c1ccc(CCCN2CCCN(c3cccnc3)CC2)cc1 | 0.082 µM | 3.8 µM | 3.8 µM | Kd [6]: > 1 µM; pKd [6]: < 6 |
| CN(C)C(=O)OCCC(CCC(O)c1ccccc1)N(C)C (stereo not drawn) | 30 µM | 6.7 µM | 5.9 µM | Ki ([3]; read-out: pKi (converted)): 6.03 µM |
| CNC(=O)OCCC(C)N(C)Cc1ccccc1 (stereo not drawn) | 300 µM | 300 µM | 300 µM |  |
| c1cncc(N2CCCNCC2)c1 |  |  |  | Ki [7]: 0.00072 µM |
| CC(CCOC(=O)N(C)C)N(C)CCCc1ccccc1 (stereo not drawn) | 300 µM | > 1000 µM | > 1000 µM | pKi [2]: < 3; pKi [3]: < 3 |
| c1ccc(CN2CCN(c3cccnc3)CC2)cc1 | 9.6 µM | 100 µM | > 300 µM | Ki ([3]; read-out: pKi (converted)): > 316 µM |
| C(=C\N1CCCN(c2cccnc2)CC1)/c1ccccc1 | 0.099 µM | 1.6 µM | 2.9 µM | IC50 [8]: 1.1 µM; inhibition [9]: inactive |
| c1ccc(CCN2CCCN(c3cccnc3)CC2)cc1 | 0.11 µM | 2.4 µM | 3.4 µM |  |
| CN(C)C(CCCCc1ccccc1)CCOc1nccn1C (stereo not drawn) | 0.76 µM | 3.7 µM | 8.3 µM | Activity [10]: Active |
| Brc1ccc(N2CCCN(CCCc3ccccc3)CC2)cn1 | 0.82 µM | 1.5 µM | 2.2 µM |  |
| c1ccc(CCCN2CCN(c3cccnc3)CC2)cc1 | 0.49 µM | 3.5 µM | 20 µM | Activity [4]: Active; Activity [5]: Active |
| CNC(=O)OCCC(C)N(C)CCCc1ccccc1 (stereo not drawn) | 50 µM | > 1000 µM | > 1000 µM | pKi [2]: < 3; pKi [3]: < 3 |
| c1ccc(CN2CCCN(c3cccnc3)CC2)cc1 | 0.104 µM | 3.4 µM | 2.6 µM | EC50 [11]: 1.8 µM; EC50 [12]: 7.9 µM; Kd [6]: > 1 µM; pKd [6]: < 6; Rmax [13]: 6 |
| Brc1cccc(CCN2CCCN(c3cccnc3)CC2)c1 | 0.13 µM | 1.9 µM | 0.78 µM |  |
| CNC(=O)OCCC(C)N(C)CC(O)c1ccccc1 (stereo not drawn) | 300 µM | 300 µM | 1000 µM |  |
| c1ccc(CCN2CCN(c3cccnc3)CC2)cc1 | 0.56 µM | 8.9 µM | 8.2 µM | Activity [14]: Active; Activity [5]: Active |
| CC(CCOC(=O)N(C)C)N(C)CC(O)Cc1ccccc1 (stereo not drawn) | 500 µM | 100 µM | > 1000 µM | pKi [3]: < 3 |
| CN1[C@@H](CC(=O)c2ccccc2)CCC[C@H]1C[C@H](O)c1ccccc1 [LOBELINE] |  |  |  | Kd [6]: 0.013 µM; pKd [6]: 7.9 |
| CNC(=O)OCCC(CCC(O)c1ccccc1)N(C)C (stereo not drawn) | 100 µM | 100 µM | > 300 µM | Ki ([3]; read-out: pKi (converted)): > 316 µM |
| CN(C)C(=O)OCCC(COc1ccccn1)N(C)C (stereo not drawn) | 100 µM | 300 µM | 300 µM |  |
